# PGC1a Ac signal – compounds raising PGC1a acetylation signal, primary screen, PGC1a modulator project, cell-based, U2OS, AlphaScreen, signal-increasing mode; activation, % at 15.6 µM; overnight; AID 651723, 2012; hit rate 0.21% among 350,000;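 active means every replicate reaching activation of at least 50%, whatever the mean replicate activation; inconclusive means replicates that disagree or another doubt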;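 further: hits raise the AlphaScreen acetylation signal above neutral controls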
#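 System: flag-PGC1a/GCN5 U2OS cells / Input: 7000 cells/well / Compound: single test concentration per compound / Incubation: overnight compound treatment, 37 °C / Technique: AlphaScreen on lysates with anti-acetyl-lysine antibody, acceptor and donor beads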
# Hep G6PC suppr – suppressors of forskolin-stimulated G6PC mRNA, dose response, PGC-1a acetylation activator project, cell-based, hepatocytes, RT-qPCR, cherry-picked samples; shares compounds with PGC1a Ac signal; primary mouse hepatocytes; G6PC suppression (normalized activity, % of positive control; higher = more suppression), % at 26 µM; 240 tested, under 10 active;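 active means dose curves showing G6PC suppression whose half-maximal dose is at most twice the top valid dose; inconclusive means flat curves with moderate negative activity, or unreliable fits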;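 further: G6PC expression relative to GAPDH housekeeping gene as delta delta Ct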
# Hep PCK1 suppr – suppression of PCK1 mRNA in primary hepatocytes, dose response, PGC-1a acetylation activator project, cell-based, primary mouse hepatocytes, RT-qPCR, cherry-pick | shares compounds with PGC1a Ac signal | forskolin-stimulated | PCK1 expression decrease, unspecified at 26 µM | 230 tested, under 10 active;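 active means compounds lowering PCK1 expression whose fitted half-maximal concentration is at most twice the top tested dose; inconclusive means flat fit with moderate opposite-direction effect, or poor fit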;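 further: higher delta delta Ct means lower PCK1 expression so positive values indicate hits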
# PGC1a hep suppr – suppression of PGC-1a mRNA in primary hepatocytes, dose response, PGC-1a acetylation activator project, cell-based, primary mouse hepatocytes, RT-qPCR, cherry-pick; AID 743467, 2014; shares compounds with PGC1a Ac signal; PGC-1a mRNA qPCR, forskolin; top dose 26 µM; 240 tested, under 10 active; max activity (PGC-1a expression decrease), %;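 active means compound lowering PGC-1a expression with fitted half-maximal concentration at most twice its top tested dose; inconclusive means flat curve with moderate opposite-direction effect, or poor fit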
# Hits are given with their value; - = inactive; ? = inconclusive. A selection follows.
SMILES,PGC1a Ac signal,others
CC1=CC2OC3CC4OC(=O)C=CC=CC(C(C)O)OCC(O)C5(C)OC5C(=O)OCC2(CC1O)C4(C)C31CO1 (centres undefined),-,
O=c1[nH]c2ccccc2n1C1CCN(C(CCc2ccccc2)c2nnnn2Cc2ccccc2)CC1 (centres undefined),-,
CSCCC(c1nnnn1-c1c(C)cccc1C)N1CCC(n2c(=O)[nH]c3ccccc32)CC1 (centres undefined),89.2,Hep G6PC suppr=-;Hep PCK1 suppr=-;PGC1a hep suppr=-
CN1C(=O)/C(=C\c2ccc(N3CCCCC3)o2)C(=O)NC1=S,53.9,
CCCCN1C(=O)NC(=O)C2(Cc3c(nc4c(C)cccn4c3=O)N3CCc4ccccc4C32)C1=O (centres undefined),67.6,
CC(C)(C)n1nnnc1C(CCc1ccccc1)N1CCC2(CC1)C(=O)NCN2c1ccccc1 (centres undefined),71.5,
CNc1cc(Cl)c2nonc2c1[N+](=O)[O-],-,
C[C@H]1[C@@H](OS(=O)(=O)O)C[C@@H]2C[C@H]([C@@H](O)c3cc(=O)[nH]c(=O)[nH]3)NC3=NC[C@H]1N32,-,
O=c1[nH]c(=S)n(Cc2ccco2)c(O)c1C=NCc1cccs1,-,
CC(O)C1C=CC=CC(=O)OC2CC3OC4C5OC5(C)C(O)CC4(COC(=O)C(O)C(C)CCO1)C2(C)C31CO1 (centres undefined),-,
CC1CCC/C=C/C2CC(O)CC2C(O)/C=C/C(=O)O1 (centres undefined),-,
CC1CC(C)(O)CC(C(O)CC2CC(=O)NC(=O)C2)C1=O (centres undefined),-,
O=C1NCN(c2ccccc2)C12CCN(C(c1cccc3ccccc13)c1nnnn1C1CCCCC1)CC2 (centres undefined),67.5,Hep G6PC suppr=-;Hep PCK1 suppr=-;PGC1a hep suppr=?
CCC1CN2CCc3cc(OC)c(OC)cc3C2CC1CC1NCCc2c1[nH]c1ccc(O)cc21 (centres undefined),-,
CC(=O)O[C@H]1C[C@@H]2OC3C=C(C)CCC3(C)[C@@]1(C)[C@@]21CO1 (some centres undefined),-,
COc1ccc(Oc2cc(NC(=O)c3nn(C)cc3[N+](=O)[O-])cc([N+](=O)[O-])c2)cc1,-,
Cc1cccc(C)c1-n1nnnc1C(c1cccs1)N1CCC(n2c(=O)[nH]c3ccccc32)CC1 (centres undefined),?,Hep G6PC suppr=-;Hep PCK1 suppr=-;PGC1a hep suppr=-
Cc1ccc(OC(=O)N(C)C[C@H]2OCc3ccccc3-c3c(n(C)c4ccccc34)C(=O)N([C@H](C)CO)C[C@H]2C)cc1,228.8,Hep G6PC suppr=-;Hep PCK1 suppr=-;PGC1a hep suppr=-
CC(N)C(=O)NC1C2C(=C(O)CC(O)C2O)C(=O)OC1(C)C(Cl)Cl (centres undefined),-,
CC12CCC(O)CC1CCC1C2CCC2(C)C(C3=CC(=O)OC3)CCC12O (centres undefined),-,
C=C1C(=O)OC2C1CCC(C)C1(O)C=CC(=O)C21C (centres undefined),115.4,
CC(=O)OC1CC2OC3C=C(C)CCC3(C)C1(C)C21CO1 (centres undefined),-,
CC[C@H](C)[C@@H]1NC(=O)CNC(=O)c2csc(n2)[C@H](C(C)(C)O)OC(=O)C(C)(C)[C@H](CCCC(C)(Cl)Cl)OC(=O)c2csc1n2,-,
CCOC(=O)C1=Nc2ccccc2/C1=C\c1c(O)n(C)c(=O)n(C)c1=O,-,
C=C1C(=O)OC2CC(C)C3C=CC(=O)C3(C)C(O)C12 (centres undefined),-,
SMILES,PGC1a Ac signal,others
C[C@H]1CCC/C=C/C2C[C@H](O)CC2[C@H](O)/C=C/C(=O)O1 (some centres undefined),-,
Cc1ccc(CS(=O)(=O)CCC(=O)N2CCC3(CC2)OCCO3)cc1,-,
CC1CCCN(CC(=O)N2CCCc3ccccc32)C1 (centres undefined),-,
COc1ccc(CC2C(=O)NC(C)C(=O)N(C)C3C(=O)N(C)C(Cc4ccc(O)c(c4)Oc4ccc(cc4)C3O)C(=O)NC(C)C(=O)NC(C)C(=O)N2C)cc1 (centres undefined),-,
Cc1ccc(C[n+]2c(-c3ccc(C)cc3)cc(-c3ccc(C)cc3)cc2-c2ccc(C)cc2)cc1,-,
CC1CCC[C@H](O)CCCCCc2cc(O)cc(O)c2C(=O)O1 (some centres undefined),-,
Cc1nc2c(=O)n(C)c(=O)nc-2n(C)n1,-,
CC1CCOC(=O)C=CC=CC(=O)OC2CC3OC4C5OC5(C)C(O)CC4(COC(=O)C1O)C2(C)C31CO1 (centres undefined),-,
COc1cccc(C(c2nnnn2C2CCCCC2)N2CCC3(CC2)C(=O)NCN3c2ccccc2)c1OC (centres undefined),71.6,
CN1CCN(c2ccc([N+](=O)[O-])c3no[n+]([O-])c23)CC1,-,
CC1=CC2OC3CC4OC(=O)C=CC=CC(=O)OCCC(C)C(O)C(=O)OCC2(CC1)C4(C)C31CO1 (centres undefined),-,
Cc1ccc2c(c1)CC1(CN2C)C(=O)NC(=O)N(C(C)C)C1=O (centres undefined),50.8,
CN(C)CCN=Cc1c(O)n(Cc2ccco2)c(=O)[nH]c1=O,82.2,
COc1ccccc1OCC(=O)Nc1ccc(Cl)cc1C(=O)c1ccccc1,?,Hep G6PC suppr=-;Hep PCK1 suppr=-;PGC1a hep suppr=-

# From PubChem BioAssay
